# CHO parental Ca – ATP-evoked calcium signal inhibitors, parental CHO, primary screen, counter-screen for OX1R antagonist project, cell-based, fluorescence, Fluo-8 calcium dye | parental CHO-K1, ATP-induced calcium, Fluo-8 fluorescence | inhibition, % at 5.6 µM | 0.63% of 330,000 active | AID 463079, 2010;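 active = inhibition above that plate's mean sample inhibition plus 3 SD, cut at about 26% in these data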;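 note: 0% = ATP-challenged DMSO wells and 100% = DMSO wells without ATP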
#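 Material – parental CHO cells · Reagent – ATP stimulus · Compound – single nominal dose of 5.6 µM per compound · Detection – Fluo-8 fluorescence · Read-out basis – percent inhibition of calcium signal · Controls – ATP-challenged DMSO wells low, unchallenged DMSO wells high · Repeats – no replicates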
# OX1R antag-1 – antagonists of human orexin 1 receptor (OX1R). inhibition, % at 6.6 µM. OX1R-expressing cells, FRET antagonist read-out. 1.8% of 330,000 active; in the data active = inhibition mostly above about 38%, no sharp cut-off; inactive = mostly below about 40%;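 note: 0% = agonist challenge alone and 100% = reference antagonist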
# Target sequence (O43613 whole entry, looked up): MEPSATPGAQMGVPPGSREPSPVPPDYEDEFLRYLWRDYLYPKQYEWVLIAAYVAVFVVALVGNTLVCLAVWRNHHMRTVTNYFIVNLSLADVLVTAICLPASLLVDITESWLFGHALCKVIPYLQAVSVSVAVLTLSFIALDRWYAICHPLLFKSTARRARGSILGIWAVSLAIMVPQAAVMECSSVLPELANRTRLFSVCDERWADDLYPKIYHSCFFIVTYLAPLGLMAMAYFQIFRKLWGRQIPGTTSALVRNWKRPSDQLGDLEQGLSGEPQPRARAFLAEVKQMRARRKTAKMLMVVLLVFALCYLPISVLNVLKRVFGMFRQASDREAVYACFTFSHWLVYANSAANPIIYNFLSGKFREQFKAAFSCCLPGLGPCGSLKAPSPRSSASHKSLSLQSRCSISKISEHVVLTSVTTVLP
# OX1R antag-2 – OX1R (HCRTR1) antagonists, primary screen, fluorescence, CHO/OX1R cells, Fluo-8 calcium, orexin A; inhibition, % at 5 µM; AID 434989, 2010; 0.43% of 330,000 active; Fluo-8 calcium fluorescence; Orexin/Hypocretin receptor type 1 (Homo sapiens), O43613;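 active = inhibition above its plate's threshold, mean inhibition of all tested compounds on the plate plus 3 SD, cut at about 37% in these data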;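 note: 0% = orexin A challenge wells and 100% = SB-334867-A antagonist wells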
# MPTP inh – mitochondrial permeability transition pore inhibitors, primary screen, biochemical, isolated mouse mitochondria, absorbance; Ca2+ swelling absorbance, 30 min; inhibition, % at 10 µM; 1.4% of 360,000 active;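 active = inhibition of 50% or more, scaled per plate between neutral and stimulator controls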;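 note: 0% = DMSO wells given calcium and 100% = 1 mM EGTA wells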
# GPR7 antag – GPR7 receptor antagonists, primary screen, cell-based, fluorescence, single concentration; Neuropeptides B/W receptor type 1 (Homo sapiens), P48145; GPR7-expressing cells, fluorescence antagonist assay; inhibition, % at 4.4 µM; 1.1% of 290,000 active; in the data active = inhibition above about 16%, passing the limit was not always enough;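 note: cells stimulated with the agonist NPW; 0% = agonist with vehicle and 100% = vehicle without agonist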
# OX1R HTRF conf – OX1R (HCRTR1) antagonists, confirmation, cell-based, HTRF | 49% of 1,800 active | inhibition, % at 6.6 µM | OX1R-expressing cells, HTRF antagonist assay | AID 492964, 2010 | shares compounds with OX1R antag-1; in the data active = inhibition above about 55%;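 note: CHO cells expressing OX1R stimulated with orexin A at about EC80; 0% = agonist challenge alone and 100% = reference antagonist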
# CHO-K1 HTRF – signal inhibition in parental CHO-K1 cells, counter-screen for OX1R antagonist project, cell-based, HTRF; inhibition, % at 6.6 µM; HTRF counterscreen; shares compounds with OX1R antag-1; 48% of 1,800 active; in the data active = inhibition above about 17%;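 note: 0% = agonist challenge with vehicle and 100% = vehicle alone without agonist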
# Active calls of the source: *; · = no result given; ! = a repeat was not active. This is a sample that favours compounds with a hit; in the whole collection about 3.8% have one here.
SMILES,CHO parental Ca,OX1R antag-1,OX1R antag-2,MPTP inh,GPR7 antag,OX1R HTRF conf,CHO-K1 HTRF
CCOC(=O)CSc1nnc(CNc2ccc(Cl)cc2)n1Cc1ccccc1,0,43,-13,-1,-10,·,·
NS(=O)(=O)c1ccc(NC(=S)NCc2ccccc2)cc1,-4,4,10,-1,-4,·,·
O=C1CCC(C(=O)NCCN2C(=O)S/C(=C\c3cccnc3)C2=O)=NN1,11,106*,-1,0,-6,44,59*
O=C(CSc1ccc(-c2cccs2)nn1)c1cccs1,-20,111*,20,-1,-2,95*,6
O=C(NNC(=O)c1ccccc1-c1ccccc1C(=O)O)c1ccccc1,-7,15,13,0,11,·,·
Cc1ccccc1CC(=O)N1CCCC1,-6,5,-11,0,-4,·,·
O=C(N/N=C/c1ccncc1)c1cc([N+](=O)[O-])cc([N+](=O)[O-])c1,-8,86*,-20,0,-12,50,74*
CCN(C[C@H]1N[C@@](C)(C(=O)OC)[C@H]2C(=O)N(C)C(=O)[C@@H]12)C(=O)Nc1ccc(C(F)(F)F)cc1,-8,0,-11,-1,·,·,·
Cc1cccc(N=C2NC(=O)/C(=C/c3cccn3C)S2)c1,-14,12,-14,3,-6,·,·
CCc1cc2c(=O)c(-c3nc(C)cs3)coc2cc1O,-7,82*,12,16,-33,78*,-1
CC(=O)Nc1ccc(S(=O)(=O)/N=C2\C(=O)c3ccccc3C([O-])=C2n2cc[n+](-c3ccccn3)c2)cc1,-4,144*,-10,2,-11,35,38*
COc1ccc(-c2oc3ccc(N4CCOCC4)cc3c2C#CCO)cc1,-11,81*,13,2,·,39,7
O=C(N=Nc1c(O)[nH]c2ccccc12)c1ccco1,-1,113*,-10,-1,-7,99*,55*
Cc1cccc(Oc2sc(C(=O)c3ccccc3)c(N)c2C#N)c1,-8,9,-23,1,-6,·,·
CCCS(=O)(=O)N1CCCC(C(=O)NCCCN(Cc2ccccc2)C(C)C)C1 (configuration not stated),-22,107*,-26,3,-12,10,2
COCCN(C(=O)COC(=O)c1c(C)nn(-c2ccccc2)c1C)c1c(N)n(Cc2ccccc2)c(=O)[nH]c1=O,·,·,·,0,·,·,·
Cc1cc(C)c[n+](-c2nc3ccccc3nc2C(=C=[N-])C#N)c1,0,84*!,3,0,-9,32,33*
O=C(Nc1ccc(Br)cc1)C1CCN(C(=O)c2ccco2)CC1,-8,23,-9,0,2,·,·
COc1ccc(NC(=O)Nc2ccccc2OC)cc1,-9,-2,-2,-1,8,·,·
CCN(CC)C(=O)C1CCN(Cc2ccc(OCc3ccccc3)c(OC)c2)CC1,-14,15,-20,1,-13,·,·
Cc1ccc(-c2csc(NC(=O)CN3CC(C)OC(C)C3)n2)cc1 (configuration not stated),-10,8,-20,1,3,·,·
COC(=O)c1ccc(/C=C(\C#N)c2ccccn2)cc1,-12,45,-23,-2,2,·,·
O=C(c1ccc(NS(=O)(=O)c2ccc(F)cc2)cc1)N1CCCCC1,0,14,2,0,·,·,·
COC(=O)[C@H](CC(C)C)NS(=O)(=O)c1ccc(F)cc1Br,·,·,·,5,·,·,·
Cn1cnc([N+](=O)[O-])c1Oc1cccc2ccccc12,-9,85*,-8,-1,-1,26,5
SMILES,CHO parental Ca,OX1R antag-1,OX1R antag-2,MPTP inh,GPR7 antag,OX1R HTRF conf,CHO-K1 HTRF
CCOC(=O)c1nn(-c2ccccc2)c(=O)c2c(N)scc12,-13,108*,-22,-1,-9,31,17*
CC(CC(=O)Nc1ccc2c(c1)c(=O)n(C)n2-c1ccccc1F)c1ccccc1 (configuration not stated),·,·,·,0,·,·,·
CCCS(=O)(=O)NC(=O)C1(C)CCCN(C(=O)c2ccc(SC(F)(F)F)cc2)C1 (configuration not stated),·,·,·,1,·,·,·
CN(C)S(=O)(=O)c1cccc2c1C(=O)c1ccccc1C2=O,-7,105*,-14,-2,-7,20,17
CN1C(=O)Cc2cc(S(=O)(=O)N3CCN(c4cccc(C(F)(F)F)c4)CC3)ccc21,-23,9,-31,1,-14,·,·
COc1ccccc1NS(=O)(=O)c1ccc(N/N=C/C=C/c2ccccc2[N+](=O)[O-])c([N+](=O)[O-])c1,-5,29,-11,2,-14,·,·
O=C(CN1C(=O)c2ccc([N+](=O)[O-])cc2C1=O)NCc1ccco1,-1,88*,-11,-3,-4,46,53*
CCN(Cc1ccccc1)S(=O)(=O)c1ccc(C(=O)N(CCCN(C)C)c2nc3ccc(F)cc3s2)cc1,-7,4,-15,3,1,·,·
O=C1Nc2ccccc2-n2nnnc2C1N1CCN(c2ccc(C(F)(F)F)cc2[N+](=O)[O-])CC1 (configuration not stated),·,·,·,0,·,·,·
COCCOC(=O)C1=C(C)NC(C)=C(C(=O)OCCOC)C1/C=C/c1ccccc1OC,-10,78*,-75,4,-8,23,-2
CC1=CC(=NOC(=O)/C=C/c2ccccc2)C=C(C)C1=O,-9,82*,3,-2,-17,29,3
COc1cc(C(=O)O)nc2ccc([N+](=O)[O-])cc12,-12,88*,-11,-2,-14,60*,98*
COc1ccccc1/C=N/OCc1cc(C(C)=O)ccc1OC,-29,21,-38,-1,-6,·,·
CCCCNc1ccc2nsnc2c1[N+](=O)[O-],1,120*,-10,-1,-12,59*,90*
O=C(Nn1cnnc1)c1cc([N+](=O)[O-])cc([N+](=O)[O-])c1,-6,113*,-9,-2,-8,66*,84*
Cc1ccc2c(c1)C(=O)CC1(CCCC1)O2,-1,12,-4,-2,·,·,·
COc1ccc(NC(=O)N[C@H]2CC[C@@H](CC(=O)NC3CCC3)O[C@@H]2CO)cc1,·,·,·,-2,·,·,·
COc1ccc(CC(=O)NCc2nnc(SCC(=O)Nc3cccc(F)c3)n2C)cc1,-8,92*,-8,0,3,17,-12

# Compound activity as filed in PubChem BioAssay.
